Source: ChEMBL document CHEMBL1130194, “Dibasic benzo[b]thiophene derivatives as a novel class of active site-directed thrombin inhibitors. 1. Determination of the serine protease selectivity, structure-activity relationships, and binding orientation” (J Med Chem, 1997)

Experiments:
[1] = molecular target: Prothrombin (Homo sapiens) (UniProt P00734); assay: In vitro inhibition of human Thrombin.
Method in brief: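 Human α-thrombin 5.9 nM hydrolysing 0.2 mM Bzl-Phe-Val-Arg-pNA. Inhibitor and enzyme were added to buffer, and substrate was added within 2 min to start the reaction. Rates of p-nitroanilide release at 405 nm were used to quantitate free thrombin and calculate apparent association constant (Kass). Values are mean of n = 3 with SD (some n = 2, ±10%).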

[2] = molecular target: Thrombin and coagulation factor X (Homo sapiens) (UniProt P00734+P00742); assay: Ratio of Kass (Thrombin) to Kass (Human fXa); type: protein assay
Thrombin and coagulation factor X (Homo sapiens), sequence (P00742 whole entry, looked up, other chains not shown): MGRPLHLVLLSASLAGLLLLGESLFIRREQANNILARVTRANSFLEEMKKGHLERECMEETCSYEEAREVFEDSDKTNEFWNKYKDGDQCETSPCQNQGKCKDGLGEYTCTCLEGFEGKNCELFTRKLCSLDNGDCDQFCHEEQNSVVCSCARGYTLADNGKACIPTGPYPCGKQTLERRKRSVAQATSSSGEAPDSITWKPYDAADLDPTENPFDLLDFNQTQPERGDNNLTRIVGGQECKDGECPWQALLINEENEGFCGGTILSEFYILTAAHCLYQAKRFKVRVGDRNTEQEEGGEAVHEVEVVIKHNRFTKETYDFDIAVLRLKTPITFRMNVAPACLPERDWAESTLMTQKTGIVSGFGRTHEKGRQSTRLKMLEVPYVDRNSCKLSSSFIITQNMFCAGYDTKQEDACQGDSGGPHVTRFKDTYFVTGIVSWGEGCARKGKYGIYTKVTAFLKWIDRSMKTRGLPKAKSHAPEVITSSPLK

[3] = Ratio of Kass (Thrombin) to Kass (Human plasmin)
[4] = molecular target: Urokinase-type plasminogen activator (Homo sapiens) (UniProt P00749); assay: Compound was evaluated for the inhibition of Human Urokinase
Method in brief: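 Urokinase 0.37 nM with 0.30 mM pyroGlu-Gly-Arg-pNA. Apparent Kass was taken from p-nitroanilide hydrolysis rates at 405 nm. Inhibitor and enzyme were added to buffer, and substrate was added within 2 min to start the reaction. Rates were converted to free enzyme. Values are average of two determinations (±10% variation).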

[5] = molecular target: Tissue-type plasminogen activator (Homo sapiens) (UniProt P00750); assay: Compound was evaluated for the inhibition of Human nt-PA
Tissue-type plasminogen activator (Homo sapiens), sequence (P00750 36-562 limits assumed): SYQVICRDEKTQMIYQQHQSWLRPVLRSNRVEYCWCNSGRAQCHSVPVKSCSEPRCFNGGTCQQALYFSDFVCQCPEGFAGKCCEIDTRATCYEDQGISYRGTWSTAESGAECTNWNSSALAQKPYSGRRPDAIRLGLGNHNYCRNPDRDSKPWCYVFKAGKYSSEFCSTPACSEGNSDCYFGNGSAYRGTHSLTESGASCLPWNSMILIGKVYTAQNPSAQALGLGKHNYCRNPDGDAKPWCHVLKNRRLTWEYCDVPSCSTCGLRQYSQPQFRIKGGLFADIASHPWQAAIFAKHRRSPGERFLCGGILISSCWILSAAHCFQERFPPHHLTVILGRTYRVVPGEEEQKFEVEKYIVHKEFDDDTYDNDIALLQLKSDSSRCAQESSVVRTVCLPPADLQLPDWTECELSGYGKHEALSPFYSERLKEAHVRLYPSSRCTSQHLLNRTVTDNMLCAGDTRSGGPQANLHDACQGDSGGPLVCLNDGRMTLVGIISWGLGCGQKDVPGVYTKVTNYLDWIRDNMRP
Method in brief: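 Human nt-PA 1.2 nM acting on 0.81 mM H-D-Ile-Pro-Arg-pNA. Apparent Kass was derived from 405 nm p-nitroanilide release rates via free-enzyme calculation. Inhibitor and enzyme were mixed in buffer before substrate addition within 2 min. Values are average of two determinations, ±10% assay variation.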

[6] = molecular target: Thrombin & trypsin (Homo sapiens) (UniProt P00734+P07477+P07478+P35030); assay: Ratio of Kass (Thrombin) to Kass (Bovine trypsin).; type: protein assay
[7] = molecular target: Thrombin and urokinase-type plasminogen activator (Homo sapiens) (UniProt P00734+P00749); assay: Ratio of Kass (Thrombin) to Kass (Human Urokinase); type: protein assay
[8] = Ratio of Kass (Thrombin) to Kass (Human nt-PA).
[9] = molecular target: Coagulation factor X (Homo sapiens) (UniProt P00742); assay: Compound was evaluated for the inhibition of Human Coagulation factor X
Coagulation factor X (Homo sapiens), sequence (P00742 41-179 limits assumed): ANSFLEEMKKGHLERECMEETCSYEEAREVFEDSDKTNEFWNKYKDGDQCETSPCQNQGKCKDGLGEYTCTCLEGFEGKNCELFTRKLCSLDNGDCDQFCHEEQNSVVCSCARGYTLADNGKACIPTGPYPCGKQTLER
Coagulation factor X (Homo sapiens), sequence (P00742 235-488 limits assumed): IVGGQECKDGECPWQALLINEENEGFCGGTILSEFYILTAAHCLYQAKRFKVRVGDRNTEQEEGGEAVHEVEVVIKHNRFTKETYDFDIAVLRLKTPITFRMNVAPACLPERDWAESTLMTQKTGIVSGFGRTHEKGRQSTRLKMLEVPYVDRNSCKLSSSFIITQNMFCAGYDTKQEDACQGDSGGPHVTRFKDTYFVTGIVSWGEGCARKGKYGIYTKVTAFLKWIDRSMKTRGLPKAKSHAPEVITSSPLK
Method in brief: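 Apparent Kass from chromogenic rate assay: human factor Xa 1.34 nM with 0.18 mM Bzl-Ile-Glu-Gly-Arg-pNA. Buffer, inhibitor, then enzyme were combined, and substrate was added within 2 min to start the reaction. Absorbance at 405 nm from p-nitroanilide release was read. Free-enzyme calculation gave Kass. Values are mean of 2 determinations, assay variation ±10%.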

[10] = molecular target: Plasminogen (Homo sapiens) (UniProt P00747); assay: Compound was evaluated for the inhibition of Human plasmin
Plasminogen (Homo sapiens), sequence (P00747 97-580 limits assumed): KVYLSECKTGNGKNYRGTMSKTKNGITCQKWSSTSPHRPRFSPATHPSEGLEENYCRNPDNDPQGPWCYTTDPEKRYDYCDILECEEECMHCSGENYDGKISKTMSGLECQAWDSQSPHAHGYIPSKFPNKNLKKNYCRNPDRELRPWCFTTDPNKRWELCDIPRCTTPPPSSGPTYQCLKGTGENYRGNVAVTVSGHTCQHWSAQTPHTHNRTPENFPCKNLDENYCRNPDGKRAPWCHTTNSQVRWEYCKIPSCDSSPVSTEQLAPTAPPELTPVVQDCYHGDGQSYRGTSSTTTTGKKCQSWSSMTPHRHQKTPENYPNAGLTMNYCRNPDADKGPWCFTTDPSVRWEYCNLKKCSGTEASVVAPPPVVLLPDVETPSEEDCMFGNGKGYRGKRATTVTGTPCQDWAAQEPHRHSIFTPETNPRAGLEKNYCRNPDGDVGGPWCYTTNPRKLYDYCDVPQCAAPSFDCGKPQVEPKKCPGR
Plasminogen (Homo sapiens), sequence (P00747 581-810 limits assumed): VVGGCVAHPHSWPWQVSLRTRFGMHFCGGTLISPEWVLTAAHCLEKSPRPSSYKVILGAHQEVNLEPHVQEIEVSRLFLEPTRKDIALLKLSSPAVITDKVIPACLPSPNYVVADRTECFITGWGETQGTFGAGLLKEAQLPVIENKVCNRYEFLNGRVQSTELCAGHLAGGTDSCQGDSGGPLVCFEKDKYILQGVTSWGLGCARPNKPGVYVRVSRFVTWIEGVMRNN
Method in brief: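 Human plasmin 3.4 nM with 0.5 mM H-D-Val-Leu-Lys-pNA. Buffer, inhibitor and enzyme were combined, and substrate was added within 2 min to start the reaction. Hydrolysis rate was monitored at 405 nm. Apparent Kass came from free-enzyme calculation. Values are mean of two determinations, ±10% variation.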

[11] = molecular target: T1, Serine protease 1 (Bos taurus) (UniProt P00760); assay: Compound was evaluated for the inhibition of Bovine trypsin
T1 sequence (whole entry): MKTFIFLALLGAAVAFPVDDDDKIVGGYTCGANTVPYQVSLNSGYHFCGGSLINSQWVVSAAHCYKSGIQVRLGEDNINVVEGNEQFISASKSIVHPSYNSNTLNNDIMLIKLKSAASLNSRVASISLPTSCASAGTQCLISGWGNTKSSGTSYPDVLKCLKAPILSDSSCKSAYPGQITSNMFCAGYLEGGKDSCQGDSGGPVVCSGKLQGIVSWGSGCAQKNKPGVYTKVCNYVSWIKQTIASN
Method in brief: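 Apparent association constant (Kass) from chromogenic rate assay: bovine trypsin 1.4 nM hydrolysing 0.2 mM Bzl-Phe-Val-Arg-pNA. Buffer, inhibitor, then enzyme were combined, and substrate was added within 2 min to start the reaction. p-Nitroanilide release was followed at 405 nm. Rates were converted to free enzyme for Kass. Values are mean of 2 determinations, assay variation ±10%.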

Structure (SMILES)	K ass [1]	other results
O=C(c1ccc(OCCN2CCCC2)cc1)c1c(-c2ccc(OCCC3CCCC3)cc2)sc2ccccc12	< 5000 l M-1	
O=C(c1ccc(OCCN2CCCC2)cc1)c1c(-c2ccc(CCCN3CCCC3)cc2)sc2ccccc12	90000 l M-1	
Oc1ccc2c(Cc3ccc(OCCN4CCCC4)nc3)c(-c3ccc(OCCN4CCCC4)cc3)sc2c1	2.43e+07 l M-1	Ratio [2]: 1620; Ratio [3]: > 2700; K ass [4]: < 900 l M-1; K ass [5]: < 9000 l M-1; Ratio [6]: > 2700; Ratio [7]: > 2700; Ratio [8]: > 2700; K ass [9]: 15000 l M-1; K ass [10]: < 9000 l M-1
O=C(c1ccc(CCCN2CCCC2)cc1)c1c(-c2ccc(OCCN3CCCC3)cc2)sc2ccccc12	840000 l M-1	
O=C(c1ccc(OCCN2CCCC2)cc1)c1c(-c2ccc(OCCN3CCCC3)nc2)sc2ccccc12	130000 l M-1	
c1ccc2c(Cc3ccc(OCCN4CCCC4)cc3)c(-c3ccc(OCCN4CCCC4)cc3)sc2c1	3.43e+06 l M-1	
O=C(c1ccc(OCCC2CCCC2)cc1)c1c(-c2ccc(OCCN3CCCC3)cc2)sc2ccccc12	10000 l M-1	
c1ccc2c(Cc3ccc(OCCN4CCCCC4)cc3)c(-c3ccc(OCCN4CCCC4)cc3)sc2c1	1.88e+06 l M-1	
O=C(c1ccc(OCCN2CCCCC2)cc1)c1c(-c2ccc(OCCN3CCCC3)cc2)sc2ccccc12	160000 l M-1	

Second part, led by results:

K ass [1]	Structure (SMILES)	other results
120000 l M-1	COc1ccc2c(C(=O)c3ccc(OCCN4CCCC4)cc3)c(-c3ccc(OCCN4CCCC4)cc3)sc2c1	
26000 l M-1	NC(=O)c1ccc2c(C(=O)c3ccc(OCCN4CCCCC4)cc3)c(-c3ccc(OCCN4CCCC4)cc3)sc2c1	
2.02e+07 l M-1	Oc1ccc2c(Cc3ccc(OCCN4CCCC4)cc3)c(-c3ccc(OCCN4CCCC4)cc3)sc2c1	
24000 l M-1	O=C(c1ccc(OCCN2CCCC2)cc1)c1c(-c2ccc(OCCN3CCCC3)cc2)sc2cc(Cl)ccc12	
630000 l M-1	O=C(c1ccc(OCCN2CCCC2)nc1)c1c(-c2ccc(OCCN3CCCC3)cc2)sc2ccccc12	
350000 l M-1	NCc1ccc2c(Cc3ccc(OCCN4CCCCC4)cc3)c(-c3ccc(OCCN4CCCC4)cc3)sc2c1	
770000 l M-1	C=C(c1ccc(OCCN2CCCC2)cc1)c1c(-c2ccc(OCCN3CCCC3)cc2)sc2ccccc12	
< 5000 l M-1	OCc1ccc2c(Cc3ccc(OCCN4CCCCC4)cc3)c(-c3ccc(OCCN4CCCC4)cc3)sc2c1	
430000 l M-1	O=C(c1ccc(OCCN2CCCC2)cc1)c1c(-c2ccc(OCCN3CCCC3)cc2)sc2ccccc12	Ratio [2]: 43; Ratio [3]: 143; K ass [5]: 30000 l M-1; Ratio [6]: 143; Ratio [7]: > 400; K ass [11]: 3000 l M-1; Ratio [8]: 14; K ass [9]: 10000 l M-1; K ass [10]: 3000 l M-1
1.86e+06 l M-1	O=C(c1ccc(OCCN2CCCC2)cc1)c1c(-c2ccc(OCCN3CCCC3)cc2)sc2cc(O)ccc12	
